Data from ChEMBL document CHEMBL4715822, “Structure-based lead optimization to improve antiviral potency and ADMET properties of phenyl-1H-pyrrole-carboxamide entry inhibitors targeted to HIV-1 gp120” (Eur J Med Chem, 2018).
In brackets after ≈: the same amount, converted by molar mass.

How the values were obtained:
[1] = Solubility in 2 % DMSO at pH 7.4 at 500 uM incubated for 90 mins in shaker by spectrophotometry; type: physicochemical
How it was run: (§1)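 DMSO stock diluted to 500 μM in universal aqueous buffer pH 7.4 with 2 or 5% DMSO final; quadruplicate, 90 min shaking at room temperature in filter plate, vacuum filtered; filtrate in 20% acetonitrile read by UV absorbance at six wavelengths. Filtrate/standard ratio binned as ~500, 100–500 or <100 μM.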

[2] = tested on: Human immunodeficiency virus 1; assay: Antiviral activity against pseudovirus HIV-1 HXB-2 harboring Env S375W mutant infected in human U87.CD4.CXCR4 cells assessed as reduction in viral infection pretreated for 30 mins before viral infection and measured after 3 days by luciferase based assay; type: functional, cell-based, M:B_HXB2R
How it was run: (§2)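 Pseudoviruses made in HEK293T by co-transfecting an Env-deleted backbone (pSG3Δenv or pNL4-3.Luc.R-.E-) with an HXB-2 Env plasmid carrying single or double substitutions; Env sequences confirmed by sequencing. Virus pretreated 30 min with graded compound, added to U87-CD4-CXCR4 cells (1 × 10⁴/well, plated overnight), incubated 3 days. Cells lysed, luciferase measured, IC50 calculated.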

[3] = tested on: Human immunodeficiency virus 1; assay: Antiviral activity against clinical isolate HIV-1 93RW018 infected in human PBMC cells assessed as reduction in viral transmission to TZM-bl cells pretreated for 1 hr before viral transmission and further incubated for 48 hrs by luciferase based assay; type: functional, organism-based; details: Human immunodeficiency virus 1, 93RW018, PBMC
[4] = tested on: Human immunodeficiency virus 1; assay: Antiviral activity against clinical isolate HIV-1 93RW034 infected in human PBMC cells assessed as reduction in viral transmission to TZM-bl cells pretreated for 1 hr before viral transmission and further incubated for 48 hrs by luciferase based assay; type: functional, organism-based; details: Human immunodeficiency virus 1, 93RW034, PBMC
[5] = Apparent permeability across basolateral to apical side in human Caco2 cells incubated for 2 hrs by LC-MS/MS analysis; type: ADME, cell-based, Caco-2; details: caco-2, 2 h
How it was run: (§3)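 Caco-2 monolayers grown three weeks to differentiate; compound in transport buffer pH 7.4 (glucose, 10 mM HEPES, HBSS) added apical (A-B) or basal (B-A) side, with or without 100 μM verapamil; 2 h incubation, both sides sampled. Lucifer yellow 100 μM on A side checks integrity (≤2% transport). Papp = (dQ/dt)/(C0 × A); efflux ratio = Papp(B→A)/Papp(A→B).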

[6] = tested on: Human immunodeficiency virus 1; assay: Antiviral activity against clinical isolate HIV-1 BCF01 infected in human PBMC cells assessed as reduction in viral transmission to TZM-bl cells pretreated for 1 hr before viral transmission and further incubated for 48 hrs by luciferase based assay; type: functional, cell-based; details: Human immunodeficiency virus 1, BCF01, PBMC
How it was run: (§4)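 PBMC from healthy HIV-negative donors infected with replication-competent virus in the presence of 30 μg/ml DEAE-dextran. On day 4 post-infection, cells washed free of virus and counted. 2 × 10⁴ infected PBMC/well pretreated with escalating compound for 1 h at 37 °C, then co-cultured 48 h with TZM-bl targets (10⁴/well, plated 24 h before). TZM-bl lysed, luciferase read, IC50 calculated.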

[7] = tested on: Human immunodeficiency virus 1; assay: Antiviral activity against pseudovirus HIV-1 HXB-2 harboring Env I424F mutant infected in human U87.CD4.CXCR4 cells assessed as reduction in viral infection pretreated for 30 mins before viral infection and measured after 3 days by luciferase based assay; type: functional, cell-based, M:B_HXB2R; how it was run: as §2
[8] = tested on: Human immunodeficiency virus 1; assay: Antiviral activity against clinical isolate HIV-1 RU570 infected in human PBMC cells assessed as reduction in viral transmission to TZM-bl cells pretreated for 1 hr before viral transmission and further incubated for 48 hrs by luciferase based assay; type: functional, cell-based; details: Human immunodeficiency virus 1, RU570, PBMC
[9] = tested on: Human immunodeficiency virus 1; assay: Antiviral activity against Laboratory adapted HIV-1 BaL infected in human PBMC cells assessed as reduction in viral transmission to TZM-bl cells pretreated for 1 hr before viral transmission and further incubated for 48 hrs by luciferase based assay; type: functional, cell-based; details: Human immunodeficiency virus 1, BaL; how it was run: as §4
[10] = tested on: Human immunodeficiency virus 1; assay: Antiviral activity against clinical isolate HIV-1 92US657 infected in human PBMC cells assessed as reduction in viral transmission to TZM-bl cells pretreated for 1 hr before viral transmission and further incubated for 48 hrs by luciferase based assay; type: functional, cell-based; details: Human immunodeficiency virus 1, 92US657, PBMC; how it was run: as §4
[11] = tested on: Human immunodeficiency virus 1; assay: Antiviral activity against clinical isolate HIV-1 93BR019 infected in human PBMC cells assessed as reduction in viral transmission to TZM-bl cells pretreated for 1 hr before viral transmission and further incubated for 48 hrs by luciferase based assay; type: functional, cell-based; details: Human immunodeficiency virus 1, 93BR019, PBMC
[12] = tested on: Human immunodeficiency virus 1; assay: Antiviral activity against pseudovirus HIV-1 HXB-2 harboring Env M475I mutant infected in human U87.CD4.CXCR4 cells assessed as reduction in viral infection pretreated for 30 mins before viral infection and measured after 3 days by luciferase based assay; type: functional, cell-based, M:B_HXB2R; how it was run: as §2
[13] = tested on: Human immunodeficiency virus 1; assay: Antiviral activity against HIV-1 ADA infected in human MOLT-4 cells assessed as reduction in viral transmission to TZM-bl cells incubated for 48 hrs by luciferase based assay; type: functional, organism-based; details: Human immunodeficiency virus 1, ADA, MOLT-4, 48 h
[14] = tested on: Human immunodeficiency virus 1; assay: Antiviral activity against pseudovirus HIV-1 HXB-2 harboring Env M434I mutant infected in human U87.CD4.CXCR4 cells assessed as reduction in viral infection pretreated for 30 mins before viral infection and measured after 3 days by luciferase based assay; type: functional, cell-based, M:B_HXB2R; how it was run: as §2
[15] = tested on: Human immunodeficiency virus 1; assay: Antiviral activity against clinical isolate HIV-1 BCF03 infected in human PBMC cells assessed as reduction in viral transmission to TZM-bl cells pretreated for 1 hr before viral transmission and further incubated for 48 hrs by luciferase based assay; type: functional, cell-based; details: Human immunodeficiency virus 1, BCF03, PBMC
[16] = Apparent permeability across apical to basolateral side in human Caco2 cells incubated for 2 hrs by LC-MS/MS analysis; type: ADME, cell-based, Caco-2; details: caco-2, 2 h; how it was run: as §3
[17] = tested on: Human immunodeficiency virus 1; assay: Antiviral activity against clinical isolate HIV-1 92US073 infected in human PBMC cells assessed as reduction in viral transmission to TZM-bl cells pretreated for 1 hr before viral transmission and further incubated for 48 hrs by luciferase based assay; type: functional, cell-based; details: Human immunodeficiency virus 1, 92US073, PBMC; how it was run: as §4
[18] = tested on: Human immunodeficiency virus 1; assay: Antiviral activity against pseudovirus HIV-1 HXB-2 harboring Env N425K mutant infected in human U87.CD4.CXCR4 cells assessed as reduction in viral infection pretreated for 30 mins before viral infection and measured after 3 days by luciferase based assay; type: functional, cell-based, M:B_HXB2R; how it was run: as §2
[19] = tested on: Human immunodeficiency virus 1; assay: Antiviral activity against pseudovirus HIV-1 HXB-2 harboring Env S375Y mutant infected in human U87.CD4.CXCR4 cells assessed as reduction in viral infection pretreated for 30 mins before viral infection and measured after 3 days by luciferase based assay; type: functional, cell-based, M:B_HXB2R; how it was run: as §2
[20] = Solubility in 5% DMSO at pH 7.4 at 500 uM incubated for 90 mins in shaker by spectrophotometry; type: physicochemical; how it was run: as §1
[21] = tested on: Human immunodeficiency virus 1; assay: Antiviral activity against pseudovirus HIV-1 HXB-2 harboring Env F468L mutant infected in human U87.CD4.CXCR4 cells assessed as reduction in viral infection pretreated for 30 mins before viral infection and measured after 3 days by luciferase based assay; type: functional, cell-based, M:B_HXB2R; how it was run: as §2
[22] = tested on: Human immunodeficiency virus 1; assay: Antiviral activity against pseudovirus HIV-1 HXB-2 harboring Env M434I/I595F double mutant infected in human U87.CD4.CXCR4 cells assessed as reduction in viral infection pretreated for 30 mins before viral infection and measured after 3 days by luciferase based assay; type: functional, cell-based, M:B_HXB2R; how it was run: as §2

SMILES: COc1cnc(-n2cnc(C)n2)c2[nH]cc(C(=O)C(=O)N3CCN(C(=O)c4ccccc4)CC3)c12
- solubility kinetic at […], 500 µM [1]: < 100 µM
- IC50 [2]: > 1000 nM
- IC50 [3]: 100 nM
- IC50 [4]: 100 nM
- Papp [5]: 32 10^-6 cm/s
- IC50 [6]: > 6 µM
- IC50 [7]: > 1000 nM
- IC50 [8]: 100 nM
- IC50 [9]: 100 nM
- IC50 [10]: 100 nM
- IC50 [11]: 100 nM
- IC50 [12]: 50 nM
- IC50 [13]: 400 nM
- IC50 [14]: 8 nM
- IC50 [15]: > 6 µM
- Papp [16]: 9.27 10^-6 cm/s
- IC50 [17]: 100 nM
- IC50 [18]: 8 nM
- IC50 [19]: > 1000 nM
- solubility kinetic at […], 500 µM [20]: 100 µM (≈ 47.3 µg/mL)
- IC50 [21]: 8 nM
- IC50 [22]: 8 nM
